According to ChEMBL document CHEMBL4138126, “Synthesis, antiproliferative, anti-tubulin activity, and docking study of new 1,2,4-triazoles as potential combretastatin analogues” (Eur J Med Chem, 2017):

Legend:
Format in all cases: functional
HL-60(TB) = test: Growth inhibition of human HL-60(TB) cells assessed as cell growth at 10 uM after 48 hrs by sulforhodamine B assay; settings: HL-60, 48 h, read-out: Activity
In short: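 Screened by the NCI in its 60-cell-line panel covering nine cancer types, including leukemia. Compounds were added at a single concentration, and the cultures were incubated for 48 h. Results are reported as percent growth inhibition.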

SR = test: Growth inhibition of human SR cells assessed as cell growth at 10 uM after 48 hrs by sulforhodamine B assay; settings: read-out: Activity
In short: (§1)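 NCI 60-cell-line panel from nine tumour types (leukaemia, lung, colon, CNS, melanoma, ovarian, renal, prostate, breast). Each compound was added at one single concentration, and cultures were incubated for 48 h. Results are reported as percent growth inhibition.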

A549 = test: Growth inhibition of human A549/ATCC cells assessed as cell growth at 10 uM after 48 hrs by sulforhodamine B assay; settings: A549, 48 h, read-out: Activity
In short: (§2)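 NCI 60-cell-line panel screen (nine cancer types). Compounds added at single concentration 10^-5 M, cultures incubated 48 h; growth inhibition percentages reported.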

HOP-62 = test: Growth inhibition of human HOP62 cells assessed as cell growth at 10 uM after 48 hrs by sulforhodamine B assay; settings: HOP-62, 48 h, read-out: Activity; in short: as §2
HOP-92 = test: Growth inhibition of human HOP92 cells assessed as cell growth at 10 uM after 48 hrs by sulforhodamine B assay; settings: HOP-92, 48 h, read-out: Activity; in short: as §2
NCI-H23 = test: Growth inhibition of human NCI-H23 cells assessed as cell growth at 10 uM after 48 hrs by sulforhodamine B assay; settings: NCI-H23, 48 h, read-out: Activity; in short: as §2
NCI-H460 = test: Growth inhibition of human NCI-H460 cells assessed as cell growth at 10 uM after 48 hrs by sulforhodamine B assay; settings: NCI-H460, 48 h, read-out: Activity; in short: as §2
NCI-H522 = test: Growth inhibition of human NCI-H522 cells assessed as cell growth at 10 uM after 48 hrs by sulforhodamine B assay; settings: NCI-H522, 48 h, read-out: Activity; in short: as §2
COLO 205 = test: Growth inhibition of human COLO205 cells assessed as cell growth at 10 uM after 48 hrs by sulforhodamine B assay; settings: COLO 205, 48 h, read-out: Activity; in short: as §2
HCT-116 = test: Growth inhibition of human HCT116 cells assessed as cell growth at 10 uM after 48 hrs by sulforhodamine B assay; settings: HCT-116, 48 h, read-out: Activity; in short: as §2
SW-620 = test: Growth inhibition of human SW620 cells assessed as cell growth at 10 uM after 48 hrs by sulforhodamine B assay; settings: SW-620, 48 h, read-out: Activity; in short: as §1
SF-295 = test: Growth inhibition of human SF295 cells assessed as cell growth at 10 uM after 48 hrs by sulforhodamine B assay; settings: SF-295, 48 h, read-out: Activity; in short: as §2
SF-539 = test: Growth inhibition of human SF539 cells assessed as cell growth at 10 uM after 48 hrs by sulforhodamine B assay; settings: SF-539, 48 h, read-out: Activity; in short: as §2
SNB-75 = test: Growth inhibition of human SNB75 cells assessed as cell growth at 10 uM after 48 hrs by sulforhodamine B assay; settings: SNB-75, 48 h, read-out: Activity; in short: as §1
M14 = test: Growth inhibition of human M14 cells assessed as cell growth at 10 uM after 48 hrs by sulforhodamine B assay; settings: M14, 48 h, read-out: Activity; in short: as §2
MDA-MB-435 = test: Growth inhibition of human MDA-MB-435 cells assessed as cell growth at 10 uM after 48 hrs by sulforhodamine B assay; settings: MDA-MB-435, 48 h, read-out: Activity; in short: as §2
SK-MEL-2 = test: Growth inhibition of human SK-MEL-2 cells assessed as cell growth at 10 uM after 48 hrs by sulforhodamine B assay; settings: SK-MEL-2, 48 h, read-out: Activity; in short: as §2
IGROV-1 = test: Growth inhibition of human IGROV1 cells assessed as cell growth at 10 uM after 48 hrs by sulforhodamine B assay; settings: IGROV-1, 48 h, read-out: Activity; in short: as §2
OVCAR-4 = test: Growth inhibition of human OVCAR4 cells assessed as cell growth at 10 uM after 48 hrs by sulforhodamine B assay; settings: OVCAR-4, 48 h, read-out: Activity; in short: as §2
OVCAR-5 = test: Growth inhibition of human OVCAR5 cells assessed as cell growth at 10 uM after 48 hrs by sulforhodamine B assay; settings: OVCAR-5, 48 h, read-out: Activity; in short: as §2
OVCAR-8 = test: Growth inhibition of human OVCAR8 cells assessed as cell growth at 10 uM after 48 hrs by sulforhodamine B assay; settings: OVCAR-8, 48 h, read-out: Activity; in short: as §2
NCI/ADR-RES = test: Growth inhibition of human NCI-ADR-RES cells assessed as cell growth at 10 uM after 48 hrs by sulforhodamine B assay; settings: read-out: Activity; in short: as §2
SK-OV-3 = test: Growth inhibition of human SKOV3 cells assessed as cell growth at 10 uM after 48 hrs by sulforhodamine B assay; settings: SK-OV-3, 48 h, read-out: Activity; in short: as §2
786-0 = test: Growth inhibition of human 786-0 cells assessed as cell growth at 10 uM after 48 hrs by sulforhodamine B assay; settings: 786-0, 48 h, read-out: Activity; in short: as §2
A498 = test: Growth inhibition of human A498 cells assessed as cell growth at 10 uM after 48 hrs by sulforhodamine B assay; settings: A498, 48 h, read-out: Activity; in short: as §2
TK-10 = test: Growth inhibition of human TK10 cells assessed as cell growth at 10 uM after 48 hrs by sulforhodamine B assay; settings: TK-10, 48 h, read-out: Activity; in short: as §1
UO-31 = test: Growth inhibition of human UO31 cells assessed as cell growth at 10 uM after 48 hrs by sulforhodamine B assay; settings: UO-31, 48 h, read-out: Activity; in short: as §1
PC-3 = test: Growth inhibition of human PC3 cells assessed as cell growth at 10 uM after 48 hrs by sulforhodamine B assay; settings: PC-3, 48 h, read-out: Activity; in short: as §2
MCF7 = test: Growth inhibition of human MCF7 cells assessed as cell growth at 10 uM after 48 hrs by sulforhodamine B assay; settings: MCF7, 48 h, read-out: Activity; in short: as §2
MDA-MB-231 = test: Growth inhibition of human MDA-MB-231 cells assessed as cell growth at 10 uM after 48 hrs by sulforhodamine B assay; settings: MDA-MB-231, 48 h, read-out: Activity; in short: as §2
Hs-578T = test: Growth inhibition of human Hs 578T cells assessed as cell growth at 10 uM after 48 hrs by sulforhodamine B assay; settings: read-out: Activity; in short: as §2
BT-549 = test: Growth inhibition of human BT549 cells assessed as cell growth at 10 uM after 48 hrs by sulforhodamine B assay; settings: BT-549, 48 h, read-out: Activity; in short: as §2
T47D = test: Growth inhibition of human T47D cells assessed as cell growth at 10 uM after 48 hrs by sulforhodamine B assay; settings: read-out: Activity; in short: as §1

Structure (SMILES) | growth at 10 µM (HL-60(TB)) | growth at 10 µM (SR) | growth at 10 µM (A549) | growth at 10 µM (HOP-62) | growth at 10 µM (HOP-92) | growth at 10 µM (NCI-H23) | growth at 10 µM (NCI-H460) | growth at 10 µM (NCI-H522) | growth at 10 µM (COLO 205) | growth at 10 µM (HCT-116) | growth at 10 µM (SW-620) | growth at 10 µM (SF-295) | growth at 10 µM (SF-539) | growth at 10 µM (SNB-75) | growth at 10 µM (M14) | growth at 10 µM (MDA-MB-435) | growth at 10 µM (SK-MEL-2) | growth at 10 µM (IGROV-1) | growth at 10 µM (OVCAR-4) | growth at 10 µM (OVCAR-5) | other results
CCOc1ccc(-n2nc(C(=O)Nc3ccccc3OC)nc2-c2cc(OC)c(OC)c(OC)c2)cc1 | 73.2% | 65.7% | 77.3% | 86.5% | 86.8% | 97.8% | 83.4% | 69.2% | 78.7% | 72.7% | 100% | 84.8% | 85.7% | 66.6% | 92.8% | 86.9% | 81.9% | 99.3% | 72.9% | 82.4% | growth at 10 µM (OVCAR-8): 90.3%; growth at 10 µM (NCI/ADR-RES): 85.3%; growth at 10 µM (SK-OV-3): 88.8%; growth at 10 µM (786-0): 79.1%; growth at 10 µM (A498): 83.8%; growth at 10 µM (TK-10): 89.2%; growth at 10 µM (UO-31): 59.6%; growth at 10 µM (PC-3): 65.5%; growth at 10 µM (MCF7): 77.4%; growth at 10 µM (MDA-MB-231): 44.5%; growth at 10 µM (Hs-578T): 81.5%; growth at 10 µM (BT-549): 77.6%; growth at 10 µM (T47D): 50.2%
CCOc1ccc(-n2nc(C(=O)Nc3cccc(OC)c3)nc2-c2cc(OC)c(OC)c(OC)c2)cc1 | 87.5% | 52.6% | 68.2% | 91.9% | 67.2% | 85.9% | 79.3% | 57.9% | 66.6% | 67.3% | 99.7% | 68.5% | 90.2% | 68.1% | 83.7% | 86.8% | 86.9% | 90.7% | 75.1% | 95.5% | growth at 10 µM (OVCAR-8): 53.1%; growth at 10 µM (NCI/ADR-RES): 77.5%; growth at 10 µM (SK-OV-3): 96.5%; growth at 10 µM (786-0): 84.8%; growth at 10 µM (A498): 78.8%; growth at 10 µM (TK-10): 93.6%; growth at 10 µM (UO-31): 50.9%; growth at 10 µM (PC-3): 59%; growth at 10 µM (MCF7): 83.5%; growth at 10 µM (MDA-MB-231): 55.1%; growth at 10 µM (Hs-578T): 73.2%; growth at 10 µM (BT-549): 72.3%; growth at 10 µM (T47D): 58.5%
CCOc1ccc(-n2nc(C(=O)Nc3ccc(F)c(F)c3F)nc2-c2cc(OC)c(OC)c(OC)c2)cc1 | 81.5% | 86.5% | 85.7% | 86.5% | 84.9% | 97.5% | 104% | 71.5% | 90% | 73.4% | 103% | 93% | 87.9% | 68.3% | 93.9% | 90% | 84.1% | 95.6% | 78.8% | 81.5% | growth at 10 µM (OVCAR-8): 93.4%; growth at 10 µM (NCI/ADR-RES): 88.6%; growth at 10 µM (SK-OV-3): 85%; growth at 10 µM (786-0): 79.6%; growth at 10 µM (A498): 88.7%; growth at 10 µM (TK-10): 101%; growth at 10 µM (UO-31): 51.5%; growth at 10 µM (PC-3): 71.6%; growth at 10 µM (MCF7): 79.5%; growth at 10 µM (MDA-MB-231): 73.6%; growth at 10 µM (Hs-578T): 80.7%; growth at 10 µM (BT-549): 78.9%; growth at 10 µM (T47D): 65.7%
CCOc1ccc(-n2nc(C(=O)Nc3ccccc3)nc2-c2cc(OC)c(OC)c(OC)c2)cc1 | 32.9% | 17% | 41.4% | 55.7% | 46% | 66.6% | 27.9% | 22.8% | 22.1% | 21.2% | 36.1% | 34% | 62% | 35.1% | 38% | 0.19% | 37.7% | 55.1% | 59.5% | 84.1% | growth at 10 µM (OVCAR-8): 61.6%; growth at 10 µM (NCI/ADR-RES): 45.7%; growth at 10 µM (SK-OV-3): 51%; growth at 10 µM (786-0): 69.4%; growth at 10 µM (A498): 10.3%; growth at 10 µM (TK-10): 72.5%; growth at 10 µM (UO-31): 37.7%; growth at 10 µM (PC-3): 44.9%; growth at 10 µM (MCF7): 37%; growth at 10 µM (MDA-MB-231): 43.9%; growth at 10 µM (Hs-578T): 39.6%; growth at 10 µM (BT-549): 60.9%; growth at 10 µM (T47D): 39.4%
CCOc1ccc(-n2nc(C(=O)Nc3cc(OC)c(OC)c(OC)c3)nc2-c2cc(OC)c(OC)c(OC)c2)cc1 | 98.2% | 40.7% | 86.9% | 95.7% | 69.9% | 85% | 92.1% | 65.9% | 80.3% | 75.8% | 95.5% | 95.9% | 87.8% | 65.6% | 91.5% | 79.6% | 85.6% | 90.8% | 68.1% | 102% | growth at 10 µM (OVCAR-8): 74%; growth at 10 µM (NCI/ADR-RES): 85.8%; growth at 10 µM (SK-OV-3): 99.7%; growth at 10 µM (786-0): 77.1%; growth at 10 µM (A498): 67.3%; growth at 10 µM (TK-10): 104%; growth at 10 µM (UO-31): 52.6%; growth at 10 µM (PC-3): 70.2%; growth at 10 µM (MCF7): 83.2%; growth at 10 µM (MDA-MB-231): 50.5%; growth at 10 µM (Hs-578T): 65.6%; growth at 10 µM (BT-549): 91.5%; growth at 10 µM (T47D): 51.4%
